Results from ChEMBL document CHEMBL1759994, “The discovery and synthesis of potent zwitterionic inhibitors of renin” (Bioorg Med Chem Lett, 2011).

Key:
Renin [1] = target: T1, Renin (Homo sapiens, UniProt P00797); assay: Inhibition of human recombinant renin in PBS buffer using tetradecapeptide at pH 7.4
T1 sequence (P00797 whole entry): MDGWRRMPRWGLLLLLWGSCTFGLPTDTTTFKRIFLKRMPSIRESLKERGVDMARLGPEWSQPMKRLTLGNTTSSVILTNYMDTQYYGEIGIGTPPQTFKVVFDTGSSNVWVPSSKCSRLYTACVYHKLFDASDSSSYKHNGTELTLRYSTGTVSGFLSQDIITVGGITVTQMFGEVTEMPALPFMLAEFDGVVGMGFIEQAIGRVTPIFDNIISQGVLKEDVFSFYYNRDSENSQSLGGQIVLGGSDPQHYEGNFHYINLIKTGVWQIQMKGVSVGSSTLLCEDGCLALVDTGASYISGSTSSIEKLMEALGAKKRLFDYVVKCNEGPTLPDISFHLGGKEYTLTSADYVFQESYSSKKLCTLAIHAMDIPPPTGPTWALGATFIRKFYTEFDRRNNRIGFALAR

Cytochrome P450 3A4 [2] = target: T2, Cytochrome P450 3A4 (Homo sapiens, UniProt P08684); assay: Inhibition of human CYP3A4 in human liver microsomes assessed as formation of 6beta-hydroxy-testosterone using testosterone as substrate by high throughput mass spectrometry preincubated for 30 mins in presence of NADPH; format: ADME, Microsome
Cytochrome P450 3A4 [3] = target: T2, Cytochrome P450 3A4; assay: Inhibition of human CYP3A4 in human liver microsomes assessed as formation of 6beta-hydroxy-testosterone using testosterone as substrate by high throughput mass spectrometry in absence of NADPH; format: ADME, Microsome
CYP3A4 = CYP3A4 (Homo sapiens, UniProt P08684); assay: Ratio of IC50 for human CYP3A4 in absence of NADPH to IC50 for human CYP3A4 preincubated for 30 mins in presence of NADPH; conditions: read-out: Ratio IC50
Renin [4] = target: T1, Renin; assay: Inhibition of human recombinant renin in human citreated-plasma
[5] = target: Voltage-gated inwardly rectifying potassium channel KCNH2 (Homo sapiens, UniProt Q12809); assay: Binding affinity to human ERG
[6] = Bioavailability in Sprague-Dawley rat at 20 mg/kg, intra-duodenum in 5% dextrose; format: ADME, organism-based; conditions: in vivo
Method in brief: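 Rats were dosed directly into the duodenum at 20 mg/kg in 5% dextrose, 1 mL/kg. Bioavailability was calculated for the parent carboxylic acid.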

[7] = AUC (0 to 24 hrs) in Sprague-Dawley rat at 30 mg/kg, po in 60% PEG 200 at PH 2.5; format: ADME, organism-based; parameters: time < 24 hr, dose 30 mg/kg, route oral; conditions: plasma
[8] = Oral bioavailability in Sprague-Dawley rat at 30 mg/kg in 60% PEG 200; format: ADME, organism-based; conditions: in vivo
[9] = Oral bioavailability in Sprague-Dawley rat at 30 mg/kg in Ca salt in 0.5% methocel; format: ADME, organism-based; conditions: in vivo
[10] = Oral bioavailability in Sprague-Dawley rat at 30 mg/kg in Na salt in 0.5% methocel; format: ADME, organism-based; conditions: in vivo
[11] = AUC (0 to 24 hrs) in Sprague-Dawley rat at 30 mg/kg, po in peanut oil; format: ADME, organism-based; parameters: time < 24 hr, dose 30 mg/kg, route oral; conditions: plasma
[12] = AUC (0 to 24 hrs) in Sprague-Dawley rat at 30 mg/kg, po in Na salt in 0.5% methocel; format: ADME, organism-based; parameters: time < 24 hr, dose 30 mg/kg, route oral; conditions: plasma
[13] = AUC (0 to 24 hrs) in Sprague-Dawley rat at 30 mg/kg, po as 0.5% methocel suspension; format: ADME, organism-based; parameters: time < 24 hr, dose 30 mg/kg, route oral; conditions: plasma
[14] = AUC (0 to 24 hrs) in Sprague-Dawley rat at 30 mg/kg, po in lyposin 2; format: ADME, organism-based; parameters: time < 24 hr, dose 30 mg/kg, route oral; conditions: plasma
[15] = Oral bioavailability in Sprague-Dawley rat at 30 mg/kg in peanut oil; format: ADME, organism-based; conditions: in vivo
[16] = AUC (0 to 24 hrs) in Sprague-Dawley rat at 30 mg/kg, po in 60% PEG 200; format: ADME, organism-based; parameters: time < 24 hr, dose 30 mg/kg, route oral; conditions: plasma
[17] = Oral bioavailability in Sprague-Dawley rat at 30 mg/kg as 0.5% methocel suspension; format: ADME, organism-based; conditions: in vivo
[18] = Clearance in Sprague-Dawley rat at 30 mg/kg, po in 0.5% methocel and 3 to 5 mg/kg, iv in 60% PEG 200; conditions: in vivo
[19] = AUC (0 to 24 hrs) in Sprague-Dawley rat at 30 mg/kg, po in Ca salt in 0.5% methocel; format: ADME, organism-based; parameters: time < 24 hr, dose 30 mg/kg, route oral; conditions: plasma
[20] = Oral bioavailability in Sprague-Dawley rat at 30 mg/kg in lyposin 2; format: ADME, organism-based; conditions: in vivo
[21] = Oral bioavailability in Sprague-Dawley rat at 30 mg/kg in 60% PEG 200 at PH 2.5; format: ADME, organism-based; conditions: in vivo
Liver [22] = assay: Metabolic stability in Sprague-Dawley rat liver S9 fraction assessed as conversion to (1R,2R)-2-((3-(((3R,4S)-N-cyclopropyl-4-(4-(2-(2,6-dichloro-4-methylphenoxy)ethoxy)phenyl)piperidine-3-carboxamido)methyl)-5-(3-methoxypropyl)phenoxy)methyl)cyclopropanecarboxylic acid after 20 mins; format: ADME, subcellular; conditions: s9, 20 min
Method in brief: (§1)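 Prodrugs were incubated for 20 min in rat or human whole blood, or in rat or human liver S9 fraction (n = 2). The read-out was % conversion to the parent carboxylic acid.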

Blood [23] = assay: Metabolic stability in Sprague-Dawley rat whole blood assessed as conversion to (1R,2R)-2-((3-(((3R,4S)-N-cyclopropyl-4-(4-(2-(2,6-dichloro-4-methylphenoxy)ethoxy)phenyl)piperidine-3-carboxamido)methyl)-5-(3-methoxypropyl)phenoxy)methyl)cyclopropanecarboxylic acid after 20 mins; format: ADME, tissue-based; method in brief: as §1
Blood [24] = assay: Metabolic stability in human whole blood assessed as conversion to (1R,2R)-2-((3-(((3R,4S)-N-cyclopropyl-4-(4-(2-(2,6-dichloro-4-methylphenoxy)ethoxy)phenyl)piperidine-3-carboxamido)methyl)-5-(3-methoxypropyl)phenoxy)methyl)cyclopropanecarboxylic acid after 20 mins; format: ADME, tissue-based; method in brief: as §1
Liver [25] = assay: Metabolic stability in human liver S9 fraction assessed as conversion to (1R,2R)-2-((3-(((3R,4S)-N-cyclopropyl-4-(4-(2-(2,6-dichloro-4-methylphenoxy)ethoxy)phenyl)piperidine-3-carboxamido)methyl)-5-(3-methoxypropyl)phenoxy)methyl)cyclopropanecarboxylic acid after 20 mins; format: ADME, subcellular; conditions: s9, 20 min; method in brief: as §1

T2 sequence (P08684 whole entry): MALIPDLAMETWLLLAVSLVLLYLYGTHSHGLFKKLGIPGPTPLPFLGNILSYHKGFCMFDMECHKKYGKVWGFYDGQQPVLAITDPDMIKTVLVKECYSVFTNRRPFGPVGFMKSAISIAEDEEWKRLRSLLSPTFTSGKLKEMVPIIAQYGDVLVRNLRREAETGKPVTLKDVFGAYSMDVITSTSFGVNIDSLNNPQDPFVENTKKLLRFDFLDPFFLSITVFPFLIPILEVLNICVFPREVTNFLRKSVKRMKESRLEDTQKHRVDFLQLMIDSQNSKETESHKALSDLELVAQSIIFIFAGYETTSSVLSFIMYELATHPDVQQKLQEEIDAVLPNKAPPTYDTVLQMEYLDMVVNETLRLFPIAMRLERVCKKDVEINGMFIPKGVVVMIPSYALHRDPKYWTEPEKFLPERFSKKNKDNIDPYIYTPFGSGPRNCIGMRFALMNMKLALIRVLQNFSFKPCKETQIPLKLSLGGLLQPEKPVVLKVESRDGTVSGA
Sequence of Voltage-gated inwardly rectifying potassium channel KCNH2 (Q12809 whole entry): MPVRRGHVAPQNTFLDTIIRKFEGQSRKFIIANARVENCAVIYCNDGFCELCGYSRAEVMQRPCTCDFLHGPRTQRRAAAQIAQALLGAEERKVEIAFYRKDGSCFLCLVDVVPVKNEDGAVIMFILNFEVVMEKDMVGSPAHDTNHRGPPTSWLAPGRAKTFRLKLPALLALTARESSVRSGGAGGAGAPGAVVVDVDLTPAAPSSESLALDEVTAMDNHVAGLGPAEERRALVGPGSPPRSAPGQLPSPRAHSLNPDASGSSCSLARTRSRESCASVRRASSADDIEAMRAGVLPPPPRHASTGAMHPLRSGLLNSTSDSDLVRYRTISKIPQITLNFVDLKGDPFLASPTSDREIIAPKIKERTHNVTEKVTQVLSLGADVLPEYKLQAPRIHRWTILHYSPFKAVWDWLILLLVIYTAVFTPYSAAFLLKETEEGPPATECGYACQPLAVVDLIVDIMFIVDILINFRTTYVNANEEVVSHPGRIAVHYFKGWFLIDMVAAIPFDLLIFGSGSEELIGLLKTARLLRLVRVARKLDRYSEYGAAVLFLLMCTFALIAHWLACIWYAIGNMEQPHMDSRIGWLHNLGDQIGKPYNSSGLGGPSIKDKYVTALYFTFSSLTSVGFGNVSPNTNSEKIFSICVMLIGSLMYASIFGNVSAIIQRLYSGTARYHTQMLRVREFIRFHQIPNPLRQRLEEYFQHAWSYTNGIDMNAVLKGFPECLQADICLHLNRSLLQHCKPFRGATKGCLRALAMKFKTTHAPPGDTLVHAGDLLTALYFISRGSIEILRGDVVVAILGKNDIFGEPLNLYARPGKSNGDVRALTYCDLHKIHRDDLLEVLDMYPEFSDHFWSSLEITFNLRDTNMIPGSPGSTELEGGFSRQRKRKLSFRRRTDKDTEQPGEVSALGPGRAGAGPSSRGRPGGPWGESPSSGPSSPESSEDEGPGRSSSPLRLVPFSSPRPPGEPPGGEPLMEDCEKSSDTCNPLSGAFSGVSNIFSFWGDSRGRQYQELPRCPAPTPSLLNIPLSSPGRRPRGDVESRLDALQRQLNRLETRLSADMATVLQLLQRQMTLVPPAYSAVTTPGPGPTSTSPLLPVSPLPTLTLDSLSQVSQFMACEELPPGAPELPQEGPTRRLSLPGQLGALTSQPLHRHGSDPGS
Sequence of CYP3A4 (P08684 whole entry): as the sequence (P08684 whole entry) above

Row | IC50 (Renin [1]) | IC50 (Cytochrome P450 3A4 [2]) | IC50 (Cytochrome P450 3A4 [3]) | IC50 (Renin [4]) | AUC(0-t) at 24 h [13] | Activity (Liver [22]) | Activity (Blood [23]) | Activity (Blood [24]) | Compound | Ki [5] | also measured
1 | 0.028 nM | 1400 nM | 19600 nM | 10.9 nM |  |  |  |  | COCCCc1cc(CN(C(=O)[C@H]2CNCC[C@@H]2c2ccc(OCCOc3c(Cl)cc(C)cc3Cl)cc2)C2CC2)cc(OCC2(CC#N)CC2)c1 | 60 nM | IC50 shift (CYP3A4): 14.1
2 |  | 2400 nM | 21600 nM |  |  |  |  |  | COCCCc1cc(CN(C(=O)[C@H]2CNCC[C@@H]2c2ccc(OCCOc3c(Cl)cc(C)cc3Cl)cc2)C2CC2)cc(OCCOC)c1 | 80 nM | 
3 |  | 1400 nM | 22700 nM |  |  |  |  |  | COCCCc1cc(CN(C(=O)[C@H]2CNCC[C@@H]2c2ccc(OCCOc3c(Cl)cc(C)cc3Cl)cc2)C2CC2)cc(OCCN(C)C)c1 | 180 nM | 
4 | 0.028 nM |  |  | 2.9 nM |  |  |  |  | COCCCc1cc(CN(C(=O)[C@H]2CNCC[C@@H]2c2ccc(OCCOc3c(Cl)cc(C)cc3Cl)cc2)C2CC2)cc(OCCCNS(C)(=O)=O)c1 | 80 nM | 
5 | 0.022 nM | 2400 nM | 6300 nM | 3.3 nM |  |  |  |  | CCNC(=O)NCCCOc1cc(CCCOC)cc(CN(C(=O)[C@H]2CNCC[C@@H]2c2ccc(OCCOc3c(Cl)cc(C)cc3Cl)cc2)C2CC2)c1 | 150 nM | IC50 shift (CYP3A4): 2.6
6 |  | 5600 nM | > 50000 nM |  |  |  |  |  | COCCCc1cc(CN(C(=O)[C@H]2CNCC[C@@H]2c2ccc(OCCOc3c(Cl)cc(C)cc3Cl)cc2)C2CC2)cc(OCC(C)(C)O)c1 | 130 nM | 
7 | 0.027 nM | > 50000 nM | > 50000 nM | 1.1 nM | 0.1 µM·h |  |  |  | COCCCc1cc(CN(C(=O)[C@H]2CNCC[C@@H]2c2ccc(OCCOc3c(Cl)cc(C)cc3Cl)cc2)C2CC2)cc(OC[C@H]2C[C@@H]2C(=O)O)c1 | 1070 nM | bioavailability [6]: 0%; AUC(0-t) at 24 h [7]: 0.1 µM·h; bioavailability [8]: 4%; bioavailability [9]: 0%; bioavailability [10]: 1%; AUC(0-t) at 24 h [11]: 0.1 µM·h; AUC(0-t) at 24 h [12]: 0.1 µM·h; AUC(0-t) at 24 h [14]: 0.03 µM·h; bioavailability [15]: 1%; AUC(0-t) at 24 h [16]: 0.5 µM·h; bioavailability [17]: 1%; clearance [18]: 60 mL/min/kg; AUC(0-t) at 24 h [19]: 0.3 µM·h; bioavailability [20]: 0%; bioavailability [21]: 1%
8 |  |  |  |  | 3.5 µM·h | 66% | 100% | 1% | COCCCc1cc(CN(C(=O)[C@H]2CNCC[C@@H]2c2ccc(OCCOc3c(Cl)cc(C)cc3Cl)cc2)C2CC2)cc(OC[C@H]2C[C@@H]2C(=O)OCC(=O)N(C)C)c1 | 200 nM | 
9 |  |  |  |  |  | 81% | 100% | 38% | CCOC(=O)OC(C)OC(=O)[C@H]1C[C@@H]1COc1cc(CCCOC)cc(CN(C(=O)[C@H]2CNCC[C@@H]2c2ccc(OCCOc3c(Cl)cc(C)cc3Cl)cc2)C2CC2)c1 (stereo not given in full) |  | Activity (Liver [25]): 90%
10 |  |  |  |  | 0.2 µM·h | 83% | 100% | 56% | COCCCc1cc(CN(C(=O)[C@H]2CNCC[C@@H]2c2ccc(OCCOc3c(Cl)cc(C)cc3Cl)cc2)C2CC2)cc(OC[C@H]2C[C@@H]2C(=O)OCOC(=O)C(C)(C)C)c1 | 40 nM | Activity (Liver [25]): 95%
